CHOP UPR activ = activators of apoptotic arm of unfolded protein response (CHOP) | CHO-CHOP luciferase reporter, UPR activation, luminescence; percent of tunicamycin response over DMSO baseline | activation, % at 10 µM | 0.34% of 330,000 active | AID 449763;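 active = at 10 µM dose, activation of 40% or more, normalized to positive control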;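 also: 100% = tunicamycin at 10 µg/mL and 0% = DMSO alone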
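measured by = luciferase luminescence | assay system = CHO-CHOP cells, stable luciferase reporter of PERK-eIF2a-CHOP signalling | amount = 500 reporter cells seeded per well | timing = 6 h compound exposure at 37 °C after overnight seeding | controls = positive tunicamycin 10 µg/mL, negative DMSO alone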
XBP1 UPR activ = activators of adaptive arm of unfolded protein response (XBP1); CHO-XBP1 luciferase reporter, IRE1-XBP1 UPR activation, luminescence; percent of tunicamycin response, DMSO as zero; activation, % at 20 µM; 0.33% of 330,000 active; AID 463104;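 active = versus positive control, 20 µM dose yields 30% or more activation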;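 also: 100% = tunicamycin at 10 µg/mL and 0% = DMSO only wells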
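incubation = overnight seeding at 37 °C, 6 h compound treatment at 37 °C | assay system = CHO-XBP1 cells stably carrying IRE1-XBP1-driven luciferase reporter | input = 1000 cells per well | detection = luciferase luminescence | dosing = single point, 20 µM final compound, 1% DMSO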
T cruzi inh = blocks replication of Trypanosoma cruzi | T. cruzi beta-gal in NIH3T3, luminescence, 90 h | inhibition, % (concentration not given with the values) | 1.4% of 300,000 active;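 active = mean inhibition across valid replicates above about 55%, limit read from the data; inconclusive = mean below that limit but half or more replicates reach it; inactive = mean below it, under half of replicates reach it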;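 also: signal also drops with host cell toxicity which is not excluded here; 0% = plate median of DMSO wells and 100% = zero luminescence signal; higher percent means less beta-gal luminescence so fewer parasites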
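System – NIH/3T3 host cells with β-galactosidase reporter T. cruzi · Doses – single 50 nL compound addition per well in DMSO · Reagent – 5000 T. cruzi trypomastigotes/well · Medium – Low-serum DMEM with 2% FBS · Timing – ≥90 h infection period, 3 h prior cell attachment · Evaluation – parasite load inhibition, % · Technique – GalScreen luminescence, 60 min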
Mdm2 MdmX PPI = human Mdm2/MdmX binding inhibition. AID 485346. 3% of 330,000 active. inhibition, % at 8 µM. O15151+Q00987. SaOS-2 split-luciferase Mdm2/MdmX complementation, luminescence;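 active = inhibition of at least 50% at 8 µM in the primary screen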
Target sequence (O15151 whole entry, looked up): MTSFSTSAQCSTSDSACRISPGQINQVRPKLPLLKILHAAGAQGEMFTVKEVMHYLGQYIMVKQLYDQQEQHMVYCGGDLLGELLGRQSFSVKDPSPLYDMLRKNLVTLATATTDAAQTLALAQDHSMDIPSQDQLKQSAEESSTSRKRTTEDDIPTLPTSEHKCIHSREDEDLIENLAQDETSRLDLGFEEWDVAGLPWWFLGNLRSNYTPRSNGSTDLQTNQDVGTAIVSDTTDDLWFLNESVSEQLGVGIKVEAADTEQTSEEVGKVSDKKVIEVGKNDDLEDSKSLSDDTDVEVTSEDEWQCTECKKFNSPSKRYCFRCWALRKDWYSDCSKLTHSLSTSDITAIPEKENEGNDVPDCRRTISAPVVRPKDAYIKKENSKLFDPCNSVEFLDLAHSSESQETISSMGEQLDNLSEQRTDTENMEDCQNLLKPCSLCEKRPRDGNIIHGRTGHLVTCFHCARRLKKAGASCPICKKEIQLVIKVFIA
Target sequence (Q00987 whole entry, looked up): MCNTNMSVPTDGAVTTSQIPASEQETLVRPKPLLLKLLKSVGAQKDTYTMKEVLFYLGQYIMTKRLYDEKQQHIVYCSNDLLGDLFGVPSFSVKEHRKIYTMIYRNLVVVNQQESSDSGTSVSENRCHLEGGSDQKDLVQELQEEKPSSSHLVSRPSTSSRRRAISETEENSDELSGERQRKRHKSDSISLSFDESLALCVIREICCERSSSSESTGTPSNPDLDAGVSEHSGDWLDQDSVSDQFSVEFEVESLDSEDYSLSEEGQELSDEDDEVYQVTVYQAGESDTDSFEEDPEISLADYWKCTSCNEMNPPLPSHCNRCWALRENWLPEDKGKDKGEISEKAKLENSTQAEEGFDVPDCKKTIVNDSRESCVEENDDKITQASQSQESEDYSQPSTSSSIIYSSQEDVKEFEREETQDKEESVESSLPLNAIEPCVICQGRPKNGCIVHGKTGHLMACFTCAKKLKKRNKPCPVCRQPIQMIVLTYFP
CSC inhib = cancer stem cell inhibition. cancer stem cell-like cells viability, luminescence. inhibition, % at 7.5 µM. 1.1% of 300,000 active. AID 2717; in the data active = inhibition above about 75%; inconclusive = no clear call, values can overlap the other calls; tested in HMLE shEcad cells
Beta cell apopt = beta cell apoptosis inhibition. INS-1E cytokine-induced death, ATP luminescence, 48 h; percent of positive-control rescue, neutral wells zero. AID 435005. 0.8% of 300,000 active. protection from apoptosis, % (no concentration beside the values);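 active = Every replicate reaches about 75%, or at least half do and their mean reaches it too, limit read from the data; inconclusive = At least half of replicates reach the limit but their mean does not; inactive = Under half of replicates reach the limit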;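 also: 0% = cytokine-treated negative control wells and 100% = positive control rescue; higher means more ATP so stronger rescue from cytokine killing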
Mdm2 MdmX conf = human Mdm2/MdmX binding inhibition, confirmed | luminescent assay | shares compounds with Mdm2 MdmX PPI | inhibition, % at 8 µM | AID 489028 | 55% of 10,000 active; in the data active = inhibition above about 40%
Full FLuc ctr = inhibits full-length luciferase, flagging false Mdm2/MdmX hits | inhibition, % at 8 µM | SaOS-2 full-length luciferase counterscreen, luminescence | AID 504607 | shares compounds with Mdm2 MdmX PPI | 77% of 6,200 active;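 active = mean inhibition at 8 µM reaching about 37%, which flags the compound as non-specific, limit read from the data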;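 also: p53-null SaOS-2 cells with luciferase driven by a doxycycline-inducible promoter; compound on cells about two nights before reading with doxycycline added after day one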
* hit, by the source's call; ? = inconclusive; nt = not tested or not shown. This is a sample that favours compounds with a hit; in the whole collection about 5% have one here.

SMILES	CHOP UPR activ	XBP1 UPR activ	T cruzi inh	Mdm2 MdmX PPI	CSC inhib	Beta cell apopt	Mdm2 MdmX conf	Full FLuc ctr
CCc1nnc(SCC(=O)Nc2nc(C)c(C(=O)N(C)C)s2)n1CC	0	-3	-2	11	-9	-3	nt	nt
CC(=O)N[C@@H](Cc1c[nH]c2ccccc12)C(=O)NCCc1ccc(S(N)(=O)=O)cc1	-2	7	-15	12	12	-5	nt	nt
Cc1sc2ncnc(N3CCC(C(=O)Nc4sc5c(c4C(N)=O)CCC(C)C5)CC3)c2c1C (stereo not drawn)	10	1	nt	62*	nt	8	70*	42*
CCc1ccc(/C=C/C(=O)c2c(C)cc(C)[nH]c2=O)cc1	1	3	-2	72*	8	-24	48*	31
Cn1nnnc1SCc1nc2scc(-c3ccccc3)c2c(=O)[nH]1	2	1	-10	23	-8	1	nt	nt
Cc1c(C)n(CCc2ccccc2)c2ncnc(NCCO)c12	4	13	1	-43	1	2	nt	nt
CC(=O)Nc1ccc(S(=O)(=O)N2CCSC2c2ccco2)cc1 (stereo not drawn)	-1	-1	-18	7	0	0	nt	nt
O=C(Cc1ccccc1)NNC(=O)Nc1cccc(Cl)c1	0	0	0	17	-5	-10	nt	nt
Cc1cc(N2CCCC2)nc2ccc(NC(=S)NCCCN3CCC(C)CC3)cc12	2	0	60*	100*	2	9	39	49*
Cc1cc(C(=O)Nc2cnc3ccccc3c2)ccc1[N+](=O)[O-]	2	4	7	-65	-1	-5	nt	nt
CC1CCc2c(sc3nc(CSc4ncn[nH]4)[nH]c(=O)c23)C1 (stereo not drawn)	-1	0	16	-2	-1	-4	nt	nt
Cc1cccc(/C=N/NC(=O)c2cccc([N+](=O)[O-])c2)n1	2	3	-2	-19	-9	7	nt	nt
COc1ccccc1/C=N/NC(=O)CSc1cc(C)nc2ccccc12	-1	3	15	39	-6	-3	nt	nt
Cc1n[nH]c(=S)n1/N=C/c1ccccc1OCc1ccc(Cl)cc1Cl	2	16	-2	53*	-6	8	11	nt
CCc1ccc(S(=O)(=O)Nc2ccc(-c3ccc4nnc(C)n4n3)cc2)s1	1	5	nt	14	-1	0	nt	nt
COc1ccccc1N=C1SC(C(=O)Nc2cccc(Cl)c2Cl)C(N)=C1C(N)=O (stereo not drawn)	-1	-2	17	56*	79*	3	52*	67*
C/C(=N/NC(=O)c1ccco1)c1ccc(Br)s1	3	-2	-10	3	-9	2	nt	nt
C#CCOCCOCCOCCNc1nc(N2CCN(C(=O)CCCCCCCCCCNC(=O)[C@H](CCCCN)n3cc(C)nn3)CC2)nc(N2CCN(C(=O)CCCCCCCCCCNC(=O)[C@@H]([C@H](C)O)n3cc(C)nn3)CC2)n1	0	3	nt	78*	-7	10	4	nt
COc1ccc(N2CC(C(=O)N/N=C/c3ccc(C)cc3)CC2=O)cc1 (stereo not drawn)	-4	0	-35	52*	50	3	62*	53*
O=C(NCC(c1ccco1)N1CCc2ccccc21)c1ccccc1F (stereo not drawn)	2	-2	2	20	8	2	nt	nt
Cc1ccc(S(=O)(=O)N2CCN(CC(O)c3ccccc3)CC2)cc1C (stereo not drawn)	1	-2	9	-1	-3	-4	nt	nt
CCCOc1ccc(C(=O)NNC(=S)NC(=O)c2ccco2)cc1	-2	-1	?	51*	34	20	40	52*
COc1ccc(OC)c(NC(=O)c2cc(OC(C)=O)cc(C(=O)Nc3cc(OC)ccc3OC)c2)c1	2	-1	43	56*	0	18	13	nt
CCC(C)(C)C(=O)O[C@H]1C[C@@H](C)C=C2C=C[C@H](C)[C@H](CC[C@@H]3C[C@@H](O)CC(=O)O3)[C@H]21	0	-9	0	55*	29	21	22	nt
COc1ccc(F)cc1S(=O)(=O)n1nc(C)cc1C	-1	-5	-10	11	-19	-3	nt	nt
SMILES	CHOP UPR activ	XBP1 UPR activ	T cruzi inh	Mdm2 MdmX PPI	CSC inhib	Beta cell apopt	Mdm2 MdmX conf	Full FLuc ctr
CC(=O)OCc1cc(-c2nc3ccccc3[nH]c2=O)nn1-c1ccc(Cl)cc1	0	0	4	0	-1	1	nt	nt
CC(=O)c1cc2c(cc1NC(=O)c1ccc(Cl)cc1)OCCO2	4	5	8	57*	4	nt	7	nt
O=C(N/N=C/c1c[nH]c2ccccc12)c1cc(-c2cccc3ccccc23)n[nH]1	-1	0	-2	58*	65	16	2	nt
c1ccc(COc2ccccc2CNC23CC4CC(CC(C4)C2)C3)cc1	-1	3	56*	96*	41	35	70*	59*
COc1ccc(C2NC(=O)NC3=C2CCc2ccccc23)cc1 (stereo not drawn)	2	1	nt	55*	20	10	46*	83*
C=CCn1cc(CN2CCC(C(=O)Nc3cccc(-c4cccc(Cl)c4)c3)CC2)c(C)n1	3	1	17	81*	28	7	13	nt
Cc1cc(NC(=O)c2ccc(C#N)cc2)n(-c2ccccn2)n1	1	16	3	63*	-7	-1	-8	nt
N/C(=N\OC(=O)c1cnn(-c2ccccc2)c1C(F)(F)F)c1cc(C(F)(F)F)cc(C(F)(F)F)c1	0	-1	-12	52*	-18	-2	19	nt
Cc1ccc(-c2csc3ncnc(N4CCN(S(=O)(=O)c5cccs5)CC4)c23)cc1	0	3	nt	51*	nt	19	18	nt
Nc1c(N(CCC2=CCCCC2)C(=O)c2ccco2)c(=O)[nH]c(=O)n1Cc1ccccc1	1	-4	13	4	5	0	nt	nt
COc1cccc2c1-c1c(O)cccc1C2=O	0	2	-1	13	-4	-5	nt	nt
COc1cccc(Nc2nc(-c3cccc(N4C(=O)c5ccccc5C4=O)c3)cs2)c1	6	4	-9	-22	30	-5	nt	nt
CC(C)C(=O)NC(c1ccc(N(C)C)cc1)c1c(O)ccc2ccccc12 (stereo not drawn)	-2	-3	4	-14	-2	-1	nt	nt
COc1ccc2[nH]c(=O)c(CN(CC3CCCO3)C(=S)Nc3ccccc3)cc2c1 (stereo not drawn)	-1	0	16	12	6	-2	nt	nt
Cc1cc2oc(C(=O)Nc3ccc(S(N)(=O)=O)cc3)c(C)c2cc1Cl	1	8	15	55*	13	nt	48*	58*
